Assay results from ChEMBL document CHEMBL1124378, “Synthesis and pharmacological evaluation of a series of 4-piperazinylpyrazolo[3,4-b]- and -[4,3-b][1,5]benzodiazepines as potential anxiolytics” (J Med Chem, 1989).

Legend:
Rattus norvegicus [1] = assay: Rotarod response in rat to assess muscular incoordination (following p.o. dosing); format: functional
How it was run: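 Male Olac-Wistar rats (140-150 g), five per group, fed ad libitum, dosed orally. Tested 1 and 2 h later on a horizontal rod (2 rpm, 32 mm diameter), maximum 30 s. Mean time compared with vehicle controls by Mann-Whitney U test, significant at p < 0.05.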

Rattus norvegicus [2] = assay: Compound administered perorally was evaluated for the conditioned avoidance response in rats; format: functional
How it was run: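 Olac-Wistar rats (120-130 g) trained to cross a shuttle box on a 5-s buzzer, with mild shock if no response within 1 s after it ends. Only high-responders used. Groups of five were dosed orally in water or 0.5% carboxymethylcellulose 1 h 50 min before testing. After 10-min habituation they were tested 20 min. Blockade = shocks as % of stimuli presented.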

Rattus norvegicus [3] = species: Rattus norvegicus; assay: compound behavior in rat; format: functional; parameters: unit not given here
How it was run: (§1)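 Olac-Wistar rats (180-190 g), eight per group, dosed orally, front paws placed on a 1.5-cm rod 7 cm above the table. Tested at 0.5, 1, 1.5, 2, 3, 4 and 5 h, up to 20 min hold. Each animal's maximum score (0-5 by time held) was summed, giving a group maximum of 40.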

Mus musculus [4] = assay: Compound administered perorally was evaluated for the hypothermia (rectal temperature) in mice; format: functional
How it was run: (§2)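 Groups of three CFW mice (21-23 g) received oral compound in water or 0.5% carboxymethylcellulose. Rectal temperature was taken at 0.25, 2.5 and 5.0 h. Mean change from the group's initial mean was summed over the three times. Hypothermia scored if the summed reduction was >4 °C.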

Mus musculus [5] = assay: Dose below which no catalepsy was observed at any time period (following p.o. dosing); format: functional
How it was run: (§3)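 CFW mice (21-23 g), three per group, dosed orally in water or 0.5% carboxymethylcellulose. Checked at 0.25, 2.5 and 5.0 h for holding one hind limb on a 2-cm rubber bung and staying on a vertical grid, judged against a control by a trained observer.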

Rattus norvegicus [6] = species: Rattus norvegicus; assay: Compound behavior in rat; format: functional; parameters: unit not given here; how it was run: as §1
[7] = target: Muscarinic acetylcholine receptor; assay: Compound was evaluated for the inhibition of [3H]QNB binding to Muscarinic acetylcholine receptor from male Olac rat brain.
[8] = target: D(2) dopamine receptor (Bos taurus) (UniProt P20288); assay: Inhibition of [3H]spiperone binding to Dopamine receptor D2 from calf caudate
Rattus norvegicus [9] = assay: The compound was evaluated for the anticonflict behavior in male wistar rats as rate of responses (timeout) following dose of 10 mg/kg po; format: functional; parameters: unit: responses/min
How it was run: (§4)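 Male Wistar rats on 23-h food deprivation, water ad libitum, trained to lever-press for food on continuous reinforcement until stable. Compound or vehicle given orally in randomized sequence 60 min before testing. Responses/min were recorded in reward, timeout and conflict components. Differences from control were tested by Wilcoxon test.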

Rattus norvegicus [10] = assay: The compound was evaluated for the anticonflict behavior in male wistar rats as rate of responses (reward) following dose of 0 mg/kg po; format: functional; parameters: unit: responses/min; how it was run: as §4
Rattus norvegicus [11] = assay: The compound was evaluated for the anticonflict behavior in male wistar rats as rate of responses (reward) following dose of 5.0 mg/kg po; format: functional; parameters: unit: responses/min; how it was run: as §4
Rattus norvegicus [12] = assay: The compound was evaluated for the anticonflict behavior in male wistar rats as rate of responses (timeout) following dose of 20 mg/kg po; format: functional; parameters: unit: responses/min; how it was run: as §4
Rattus norvegicus [13] = assay: The compound was evaluated for the anticonflict behavior in male wistar rats as rate of responses (conflict) following dose of 5.0 mg/kg po; format: functional; parameters: unit: responses/min; how it was run: as §4
Rattus norvegicus [14] = assay: The compound was evaluated for the anticonflict behavior in male wistar rats as rate of responses (timeout) following dose of 0 mg/kg po; format: functional; how it was run: as §4
Rattus norvegicus [15] = assay: The compound was evaluated for the anticonflict behavior in male wistar rats as rate of responses (conflict) following dose of 10 mg/kg po; format: functional; parameters: unit: responses/min; how it was run: as §4
Rattus norvegicus [16] = assay: The compound was evaluated for the anticonflict behavior in male wistar rats as rate of responses (conflict) following dose of 2.5 mg/kg po; format: functional; how it was run: as §4
Rattus norvegicus [17] = assay: The compound was evaluated for the anticonflict behavior in male wistar rats as rate of responses (conflic) following dose of 20 mg/kg po; format: functional; parameters: unit: responses/min; how it was run: as §4
Rattus norvegicus [18] = assay: The compound was evaluated for the anticonflict behavior in male wistar rats as rate of responses (reward) following dose of 2.5 mg/kg po; format: functional; how it was run: as §4
Rattus norvegicus [19] = assay: The compound was evaluated for the anticonflict behavior in male wistar rats as rate of responses (conflict) following dose of 0 mg/kg po; format: functional; parameters: unit: responses/min; how it was run: as §4
Rattus norvegicus [20] = assay: The compound was evaluated for the anticonflict behavior in male wistar rats as rate of responses (reward) following dose of 20 mg/kg po; format: functional; parameters: unit: responses/min; how it was run: as §4
Rattus norvegicus [21] = assay: The compound was evaluated for the anticonflict behavior in male wistar rats as rate of responses (reward) following dose of 10 mg/kg po; format: functional; parameters: unit: responses/min; how it was run: as §4
Rattus norvegicus [22] = assay: The compound was evaluated for the anticonflict behavior in male wistar rats as rate of responses (timeout) following dose of 2.5 mg/kg po; format: functional; how it was run: as §4
Rattus norvegicus [23] = assay: The compound was evaluated for the anticonflict behavior in male wistar rats as rate of responses (timeout) following dose of 5.0 mg/kg po; format: functional; parameters: unit: responses/min; how it was run: as §4
Rattus norvegicus [24] = assay: The compound was evaluated for the anticonflict behavior in male wistar rats as rate of responses (reward) following dose of 40 mg/kg po; format: functional; how it was run: as §4
Mus musculus [25] = assay: Compound administered perorally was evaluated for the dose below which no catalepsy was observed at any time period; format: functional; how it was run: as §3
[26] = target: Muscarinic acetylcholine receptor; assay: Inhibition of [3H]QNB binding to muscarinic cholinergic receptor from male Olac rat brain.
[27] = target: D(2) dopamine receptor (Bos taurus) (UniProt P20288); assay: Inhibition of [3H]spiperone binding to dopamine receptor D2 from calf caudate
Rattus norvegicus [28] = assay: The compound was evaluated for the anticonflict behavior in male wistar rats as rate of responses (timeout) following dose of 40 mg/kg po; format: functional; how it was run: as §4
Rattus norvegicus [29] = assay: The compound was evaluated for the anticonflict behavior in male wistar rats as rate of responses (conflict) following dose of 40 mg/kg po; format: functional; how it was run: as §4
Mus musculus [30] = assay: Compound administered perorally was evaluated for the hypothermia (rectal temperature ) in mice; format: functional; how it was run: as §2
Rattus norvegicus [31] = assay: Compound administered perorally was evaluated for the conditioned avoidance response in rats

| Compound | ED (Rattus norvegicus [1]) [mg/kg] | ED (Rattus norvegicus [2]) [mg/kg] | Activity (Rattus norvegicus [3]) | EDmin (Mus musculus [4]) [mg/kg] | EDmin (Mus musculus [5]) [mg/kg] | Activity (Rattus norvegicus [6]) | IC50 [7] [µM] | IC50 [8] [µM] | IC50 [26] [µM] | IC50 [27] [µM] | EDmin (Mus musculus [30]) [mg/kg] | further results |
| --- | --- | --- | --- | --- | --- | --- | --- | --- | --- | --- | --- | --- |
| Cc1cc2c(s1)Nc1ccc(F)cc1N=C2N1CCN(C)CC1 [FLUMEZAPINE] | 10 | 5 | 20 | 1.6 | 6.25 | – | – | – | – | – | – | – |
| Cc1ccc2c(c1)Nc1nn(C)cc1C(N1CCN(C)CC1)=N2 | >50 | >50 | – | 200 | >400 | >50 | > 100 | 5.6 | – | – | – | – |
| CN1CCN(C2=Nc3cc(Br)ccc3Nc3nn(C)cc32)CC1 | >10 | >5 | – | 12.5 | 25 | – | > 10 | 0.68 | – | – | – | Activity (Rattus norvegicus [9]): 8; Activity (Rattus norvegicus [10]): 18.7; Activity (Rattus norvegicus [11]): 22.1; Activity (Rattus norvegicus [12]): 4.4; Activity (Rattus norvegicus [13]): 2.6; Activity (Rattus norvegicus [14]): 2; Activity (Rattus norvegicus [15]): 5; Activity (Rattus norvegicus [16]): 2.2; Activity (Rattus norvegicus [17]): 4.1; Activity (Rattus norvegicus [18]): 21.9; Activity (Rattus norvegicus [19]): 0.5; Activity (Rattus norvegicus [20]): 14.1; Activity (Rattus norvegicus [21]): 23; Activity (Rattus norvegicus [22]): 2.1; Activity (Rattus norvegicus [23]): 6 |
| CN1CCN(C2=Nc3cc(F)ccc3Nc3nn(C)cc32)CC1 | >20 | 100 | >100 | 1.6 | – | – | – | – | 150 | 2.6 | – | Activity (Rattus norvegicus [9]): 7.4; Activity (Rattus norvegicus [24]): 48.3; EDmin (Mus musculus [25]): 50 mg/kg; Activity (Rattus norvegicus [10]): 47.3; Activity (Rattus norvegicus [11]): 45.1; Activity (Rattus norvegicus [12]): 15.4; Activity (Rattus norvegicus [13]): 3.9; Activity (Rattus norvegicus [14]): 5.4; Activity (Rattus norvegicus [15]): 9.6; Activity (Rattus norvegicus [17]): 6.9; Activity (Rattus norvegicus [28]): 15.4; Activity (Rattus norvegicus [19]): 3; Activity (Rattus norvegicus [20]): 45.9; Activity (Rattus norvegicus [21]): 42.1; Activity (Rattus norvegicus [29]): 10.1; Activity (Rattus norvegicus [23]): 5.7 |
| CNC1=Nc2ccc(Cl)cc2C(c2ccccc2)=[N+]([O-])C1 [CHLORDIAZEPOXIDE] | – | – | – | – | – | – | – | – | – | – | – | Activity (Rattus norvegicus [9]): 3.4; Activity (Rattus norvegicus [10]): 70.2; Activity (Rattus norvegicus [11]): 70.8; Activity (Rattus norvegicus [12]): 3.7; Activity (Rattus norvegicus [13]): 1.9; Activity (Rattus norvegicus [14]): 1.4; Activity (Rattus norvegicus [15]): 4.2; Activity (Rattus norvegicus [17]): 3.3; Activity (Rattus norvegicus [19]): 0.6; Activity (Rattus norvegicus [20]): 54.3; Activity (Rattus norvegicus [21]): 68.8; Activity (Rattus norvegicus [23]): 2.2 |
| CC(C)n1cc2c(n1)Nc1ccc(F)cc1N=C2N1CCN(C)CC1 | 40 | 25 | – | – | 200 | >50 | 7.2 | 1.1 | – | – | 50 | – |
| CN1CCN(C2=Nc3cc(F)ccc3Nc3c2cnn3C)CC1 | >50 | – | – | – | >200 | – | – | – | – | – | 100 | ED (Rattus norvegicus [31]): >50 mg/kg |
| CCCn1cc2c(n1)Nc1ccc(F)cc1N=C2N1CCN(C)CC1 | 50 | 40 | – | – | 200 | >50 | 16 | 0.18 | – | – | 25 | – |
| CN1CCN(C2=Nc3cc(Cl)ccc3Nc3nn(C)cc32)CC1 | >10 | 10 | >25 | 0.8 | 12.5 | – | – | – | 8.9 | 0.68 | – | Activity (Rattus norvegicus [9]): 6.5; Activity (Rattus norvegicus [24]): 14.1; Activity (Rattus norvegicus [10]): 24.9; Activity (Rattus norvegicus [11]): 27.5; Activity (Rattus norvegicus [12]): 9.6; Activity (Rattus norvegicus [13]): 6; Activity (Rattus norvegicus [14]): 2.1; Activity (Rattus norvegicus [15]): 8.1; Activity (Rattus norvegicus [16]): 5.6; Activity (Rattus norvegicus [17]): 7.8; Activity (Rattus norvegicus [28]): 4.6; Activity (Rattus norvegicus [18]): 24.9; Activity (Rattus norvegicus [19]): 1.1; Activity (Rattus norvegicus [20]): 5.4; Activity (Rattus norvegicus [21]): 26.3; Activity (Rattus norvegicus [29]): 4.8; Activity (Rattus norvegicus [22]): 9.3; Activity (Rattus norvegicus [23]): 7.9 |
| CCn1cc2c(n1)Nc1ccc(F)cc1N=C2N1CCN(C)CC1 | >40 | 50 | 50 | 6 | >400 | – | – | – | 14 | 3.3 | – | – |
| CN1CCN(C2=Nc3ccccc3Nc3c2cnn3C)CC1 | >50 | >50 | – | – | >400 | >50 | > 100 | 1500 | – | – | >400 | – |
| CN1CCN(C2=Nc3ccccc3Nc3nn(C)cc32)CC1 | >50 | >50 | – | – | 200 | 50 | 38 | 6.3 | – | – | 50 | – |
| CN1CCN(C2=Nc3cc(Cl)ccc3Nc3ccccc32)CC1 [CLOZAPINE] | 40 | 30 | – | – | 100 | 80 | – | – | – | – | 50 | – |
| Cc1c2c(nn1C)Nc1ccc(F)cc1N=C2N1CCN(C)CC1 | >50 | >50 | 50 | 25 | 200 | – | – | – | 3.2 | 97 | – | – |
| CN1CCN(C2=Nc3ccc(F)cc3Nc3nn(C)cc32)CC1 | >40 | >20 | >50 | 1.6 | 100 | – | – | – | 43 | 2.6 | – | – |
| CCCCCCn1cc2c(n1)Nc1ccc(F)cc1N=C2N1CCN(C)CC1.Cl | >50 | >50 | >50 | 100 | >400 | – | – | – | 18 | 0.7 | – | – |
